Activity calls are given as the source filed them. The rule behind the calls is not given here.
Experiments:
Syntenin-1/Syndecan-2 [1] = molecular target: T1, Syntenin-1/Syndecan-2 (Homo sapiens, UniProt O00560); assay: Inhibition of recombinant human full-length GST-tagged syntenin-1/Syndecan-2 complex interaction expressed in Escherichia coli ER2566 measured after 16 hrs by HTRF assay
Summary of the method: (§1)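 HTRF assay of E. coli ER2566-expressed GST-syntenin-1 full length binding to syndecan-2; serial DMSO dilutions of compound in triplicate, 16 h at 4°C after spin. 665/620 nm ratio (excitation 337 nm) converted to % inhibition versus DMSO-only and no-protein controls to derive IC50; for line 4, buffer contained 0.01% NP40.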

[2] = molecular target: Syntenin-1/Syndecan-2 (Homo sapiens) (UniProt O00560+P34741); assay: Inhibition of recombinant human full-length GST-tagged syntenin-1/Syndecan-2 complex interaction expressed in Escherichia coli ER2566 at 400 uM measured after 16 hrs by HTRF assay
Summary of the method: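 GST-syntenin-1 full length expressed in E. coli ER2566 (0.4 mM IPTG, overnight at 30 °C), purified on GSTrap; HTRF binding to syndecan-2. Compounds at 400 μM, single well, plates spun then incubated 16 h at 4°C. Excitation 337 nm, emission 665/620 ratio; % inhibition from DMSO-only max and no-protein min signals.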

Syntenin-1/Syndecan-2 [3] = molecular target: T1, Syntenin-1/Syndecan-2; assay: Inhibition of recombinant human full-length GST-tagged syntenin-1/Syndecan-2 complex interaction expressed in Escherichia coli ER2566 in presence of NP40 detergent measured after 16 hrs by HTRF assay; summary of the method: as §1
MCF7 [4] = assay: Down regulation of syntenin-1 level in human MCF7 cells at 100 uM measured after 16 hrs by Western blot analysis; assay type: functional, cell-based
Summary of the method: (§2)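 MCF-7 cells (DMEM-F12, 10% FCS, 37°C, 5% CO2) treated at 100 μM or DMSO 0.2% vehicle for 16 h in medium with 10% exosome-depleted FCS. Exosomes isolated from medium by sequential centrifugation at 4 °C (500 g, 10,000 g, 100,000 g pellet, PBS wash); loading normalized to parent cell number. SDS-PAGE western blot; mean signal relative to vehicle, N independent experiments, one-way ANOVA with Tukey posttest.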

MCF7 [5] = assay: Down regulation of flotillin-1 level in human MCF7 cells at 100 uM measured after 16 hrs by Western blot analysis; assay type: functional, cell-based; summary of the method: as §2

T1 sequence (O00560 whole entry): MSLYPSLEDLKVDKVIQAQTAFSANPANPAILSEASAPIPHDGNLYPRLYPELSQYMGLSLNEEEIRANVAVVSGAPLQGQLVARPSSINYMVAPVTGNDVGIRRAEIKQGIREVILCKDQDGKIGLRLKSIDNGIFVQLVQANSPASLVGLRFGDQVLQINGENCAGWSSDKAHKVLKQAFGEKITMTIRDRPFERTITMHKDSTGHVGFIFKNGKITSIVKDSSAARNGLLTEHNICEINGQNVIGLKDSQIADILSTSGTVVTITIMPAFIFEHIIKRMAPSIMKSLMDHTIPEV
T1 sequence (P34741 whole entry, further chain): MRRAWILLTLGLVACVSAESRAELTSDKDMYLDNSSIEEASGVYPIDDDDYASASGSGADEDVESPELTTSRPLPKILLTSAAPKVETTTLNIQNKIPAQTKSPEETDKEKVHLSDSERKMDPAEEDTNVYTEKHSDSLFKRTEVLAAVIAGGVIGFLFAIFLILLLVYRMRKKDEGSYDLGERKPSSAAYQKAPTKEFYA

## COCCOc1ccc(-c2ccc(SCCC(=O)N[C@H](C(=O)O)C(C)C)cc2)cn1
Syntenin-1/Syndecan-2 [1]
  IC50: 112 µM

## C[C@H](NC(=O)CSc1ccc(Cl)cc1)C(=O)O
[2]
  inhibition: 25%

## CC(C)[C@H](NC(=O)CCSc1ccc(-c2ccc(OS(C)(=O)=O)cc2)cc1)C(=O)O
Syntenin-1/Syndecan-2 [1]
  IC50: 7.4 µM
Syntenin-1/Syndecan-2 [3]
  IC50: 204 µM

## O=C(CCOc1ccc(Cl)cc1)N[C@@H](Cc1ccccc1)C(=O)O
[2]
  inhibition: 1%

## C[C@H](NC(=O)CCSc1ccccc1)C(=O)O
[2]
  inhibition: 19%

## O=C(CCSc1ccc(Cl)cc1)N[C@@H](Cc1ccccc1)C(=O)O
[2]
  inhibition: 0%

## C[C@H](NC(=O)CSc1ccccc1)C(=O)O
[2]
  inhibition: 0%

## CC(C)[C@H](NC(=O)CCSc1ccc(-c2cccc(CO)c2)cc1)C(=O)O
Syntenin-1/Syndecan-2 [1]
  IC50: 96 µM

## CC(C)[C@H](NC(=O)CSc1ccccc1)C(=O)O
[2]
  inhibition: 20%

## CC(C)[C@H](NC(=O)CCCc1ccccc1)C(=O)O
[2]
  inhibition: 9%

## O=C(CCSc1ccccc1)N[C@@H](Cc1ccccc1)C(=O)O
[2]
  inhibition: 0%

## CC(C)[C@H](NC(=O)CCSc1ccc(-c2cccc(O)c2)cc1)C(=O)O
Syntenin-1/Syndecan-2 [1]
  IC50: > 200 µM

## CC(C)[C@H](NC(=O)CCSc1ccc(-c2ccc(S(=O)(=O)N3CCCCC3)cc2)cc1)C(=O)O
Syntenin-1/Syndecan-2 [1]
  IC50: > 200 µM

## C[C@H](NC(=O)CCOc1ccccc1)C(=O)O
[2]
  inhibition: 11%

## C[C@H](NC(=O)CCSc1ccc(Cl)cc1)C(=O)O
[2]
  inhibition: 56%

## CC(C)[C@H](NC(=O)CCOc1ccccc1)C(=O)O
[2]
  inhibition: 0%

## CC(C)[C@H](NC(=O)CCSc1ccc(Br)cc1)C(=O)O
Syntenin-1/Syndecan-2 [1]
  IC50: 47 µM
Syntenin-1/Syndecan-2 [3]
  IC50: 51 µM
MCF7 [4]
  Activity: Active
MCF7 [5]
  Activity: inactive

## CC(C)[C@H](NC(=O)CCSc1ccc(-c2ccc(CNC(=O)OC(C)(C)C)cc2)cc1)C(=O)O
Syntenin-1/Syndecan-2 [1]
  IC50: 69 µM

## CC(C)[C@H](NC(=O)CSc1ccc(Cl)cc1)C(=O)O
[2]
  inhibition: 56%
Syntenin-1/Syndecan-2 [3]
  IC50: 864 µM

## CC(C)[C@H](NC(=O)CCSc1ccc(-c2cccc(S(N)(=O)=O)c2)cc1)C(=O)O
Syntenin-1/Syndecan-2 [1]
  IC50: 78 µM

## C[C@H](NC(=O)COc1ccccc1)C(=O)O
[2]
  inhibition: 0%

## CC(=O)Nc1ccc(-c2ccc(SCCC(=O)N[C@H](C(=O)O)C(C)C)cc2)cn1
Syntenin-1/Syndecan-2 [1]
  IC50: 177 µM

## O=C(CCOc1ccccc1)N[C@@H](Cc1ccccc1)C(=O)O
[2]
  inhibition: 0%

## C[C@H](NC(=O)COc1ccc(Cl)cc1)C(=O)O
[2]
  inhibition: 0%

## C[C@H](NC(=O)CCOc1ccc(Cl)cc1)C(=O)O
[2]
  inhibition: 6%

## CC(C)[C@H](NC(=O)CCOc1ccc(Cl)cc1)C(=O)O
[2]
  inhibition: 31%

## CC(C)[C@H](NC(=O)COc1ccccc1)C(=O)O
[2]
  inhibition: 7%

## CC(C)[C@H](NC(=O)CCSc1ccccc1)C(=O)O
[2]
  inhibition: 76%

## CC(C)[C@H](NC(=O)CCSc1ccc(Cl)cc1)C(=O)O
[2]
  inhibition: 94%
Syntenin-1/Syndecan-2 [1]
  IC50: 33 µM
Syntenin-1/Syndecan-2 [3]
  IC50: 45 µM
MCF7 [4]
  Activity: Active
MCF7 [5]
  Activity: inactive

## CC(C)[C@H](NC(=O)CCSc1ccc(-c2ccc(CCC(=O)O)cc2)cc1)C(=O)O
Syntenin-1/Syndecan-2 [1]
  IC50: > 200 µM

## CC(C)[C@H](NC(=O)COc1ccc(Cl)cc1)C(=O)O
[2]
  inhibition: 16%

From ChEMBL document CHEMBL4831487, “Fragment-based drug design targeting syntenin PDZ2 domain involved in exosomal release and tumour spread” (Eur J Med Chem, 2021)
